Measured values of several laboratories.
EGFR: Epidermal growth factor receptor (EGFR, Homo sapiens, UniProt P00533)
EGFR G719S: Epidermal growth factor receptor (EGFR, Homo sapiens, UniProt P00533, G719S)
EGFR G719C: Epidermal growth factor receptor (EGFR, Homo sapiens, UniProt P00533, G719C)

The remaining activity of `C#Cc1cnc(Nc2ccnc(CO)c2)nc1Nc1ccccc1S(C)(=O)=NC#N` (stereo not shown) is reported as 80% (EGFR; enzyme activity; inhibitor; radiometric; 1 µM).
`CO[C@@H]1[C@H](N(C)C(=O)c2ccccc2)C[C@H]2O[C@]1(C)n1c3ccccc3c3c4c(c5c6ccccc6n2c5c31)C(=O)NC4` gave an inhibition of 10% (Epidermal growth factor receptor (EGFR, Homo sapiens, UniProt P00533, del747-752/P753S); enzyme activity; inhibitor; 1 µM).
The remaining activity of `CNC(=O)c1ccccc1Nc1nc(Nc2ccc(CO)nc2)ncc1Cl` is reported as 26% (EGFR; enzyme activity; inhibitor; radiometric; 1 µM).
`CCCCC(=O)Nc1ccc(-c2ccc3ncn(CCC)c(=O)c3c2)cn1` has a remaining binding of 100% (EGFR G719S; binding; competition with immobilised ligand; 0.5 µM).
`COc1ccc2[nH]c3c4[nH]c5ccc(OC)cc5c4c4c(c3c2c1)C(=O)NC4=O` has a remaining binding of 68% (Epidermal growth factor receptor (EGFR, Homo sapiens, UniProt P00533, del752-759); binding; 1 µM).
For `CS(=O)(=O)c1ccccc1Nc1nc(Nc2ccnc(CO)c2)ncc1Cl`, the remaining activity was 94.8% (EGFR; enzyme activity; inhibitor; radiometric; 1 µM).
With `Cc1ccc(NC(=O)c2ccnc(C(F)(F)F)c2)cc1-c1cc(OCCO)nc(N2CCOCC2)c1` the remaining binding was 97% (EGFR G719C; binding; 1 µM).
With `CS(=O)(=NC#N)c1ccccc1Nc1nc(Nc2ccnc(CO)c2)ncc1Cl` (stereo not shown) the remaining activity was 99.4% (EGFR; enzyme activity; inhibitor; radiometric; 1 µM).
The remaining binding of `N#Cc1ccc(NC(=O)Nc2ccccc2)cc1` is reported as 75% (Epidermal growth factor receptor (EGFR, Homo sapiens, UniProt P00533, L858R); cell-free assay; competition with immobilised ligand; 25 µM).
`CC#CC(=O)N1CCC[C@H]1c1nc(-c2ccc(C(=O)Nc3ccccn3)cc2)c2c(N)nccn12` has an inhibition of 0% (Epidermal growth factor receptor (EGFR, Homo sapiens, UniProt P00533, del746-750); enzyme activity; inhibitor; 1 µM).
The remaining signal of `COc1ccc2oc(-c3ccc4nc(N)oc4c3)c/c(=N\c3ccccc3NC(=O)CCN)c2c1` is reported as 99% (Epidermal growth factor receptor (EGFR, Homo sapiens, UniProt P00533, T790M); cell-free assay; 1 µM).
With `CN1CCN(C(=O)c2ccc(NC(=O)Nc3ccc(N(C)c4ccnc(Nc5ccc(CS(C)(=O)=O)cc5)n4)cc3)cc2)CC1` the remaining binding was 95% (EGFR G719C; binding; 1 µM).
With `C1=C/COCc2cc(ccc2OCCN2CCCC2)Nc2nccc(n2)-c2cccc(c2)COC/1` the remaining binding was 75% (EGFR G719C; binding; 0.1 µM).
The remaining signal of `C[C@H]1CC[C@H](n2c3cnccc3c3cnc(Nc4ccc5c(n4)CCN(C(=O)CO)C5)nc32)CC1` is reported as 93% (Epidermal growth factor receptor (EGFR, Homo sapiens, UniProt P00533, L858R/T790M); cell-free assay; 1 µM).
`C#Cc1cnc(Nc2ccc(CO)nc2)nc1Nc1ccccc1S(C)(=O)=NC#N` (stereo not shown) has a remaining activity of 75.6% (EGFR; enzyme activity; inhibitor; radiometric; 1 µM).
`C=CC(=O)N1CCC([C@@H]2CCNc3c(C(N)=O)c(-c4ccc(Oc5ccccc5)cc4)nn32)CC1` gave an inhibition of 95% (EGFR G719S; cell-free assay; 1 µM).
